Records with an inconclusive call do not appear.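 How the source made its calls, unless noted: active means RAM network inhibition above 8.4% in each of two replicates, 3 SD over the compound average; inconclusive means above 8.4% inhibition in only one replicate; inactive means 8.4% inhibition or less in each replicate.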
How the values were obtained:
[1] = S. cerevisiae growth inhibition in permissive medium (OD615), pilot counter-assay for S. cerevisiae lifespan shortening project, permissive growth control (AID 705;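 active means growth inhibition above 25% in both replicates, a cutoff set 3 SD above the mean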); details: OD615, 24 h, at 10 µM, active compounds read high
In short: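 System: engineered DeaD yeast; Medium: permissive raffinose/galactose medium; Compound dosing: 10 µM single dose, 0.25% DMSO; Incubation: 4 h cell pre-growth, 24 h exposure at 30 °C; Technique: OD at 615 nm; Evaluation: growth inhibition from lowered OD615 after 24 h.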

[2] = S. cerevisiae growth inhibition in restrictive medium, OD615, pilot screen, restrictive growth control, yeast lifespan reduction project (AID 706;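 active means growth inhibition above a set limit, 3 SD over mean compound inhibition, in both replicates, cut at about 43% in these data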;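 further: modified DeaD lifespan yeast strain shifted to restrictive glucose medium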); details: OD615, 48 h, at 10 µM, active compounds read high
In short: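 Material: modified S. cerevisiae; buffer or medium: CSMM-D glucose medium; doses: one concentration, 10 µM final, 0.25% DMSO; incubation: 48 h compound exposure at 30 °C; detection: optical density at 615 nm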

[3] = doxorubicin toxicity protection in MRP-1 cells – H69AR cells, CellTiter-Glo, duplicate, MRP-1 activator project, pilot screen (AID 807;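 active means viability increase at or above a cutoff of the median across tested compounds plus 3 SD, cut at about 8.5% in these data, passing the limit was not always enough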;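 further: compound pretreatment 18-22 h then 72 h combined with doxorubicin; 0% = doxorubicin alone and 100% = vehicle without doxorubicin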); details: H69AR viability with doxorubicin, CellTiter-Glo luminescence; at 10 µM; active compounds read high
[4] = viability of HCT116 without oncogenic beta-catenin – human colon tumor cells, pilot screen (AID 823;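 active means cell viability at or below a set limit in both duplicate runs, the limit being the all-compound median minus 4 SD, cut at about 23% in these data, passing the limit was not always enough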;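 further: 0% = wells killed by 20 µM Hyamine and 100% = untreated DMSO cell wells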); details: HCT116 beta-catenin knockout viability, CellTiter-Glo, 60 h; at 10 µM; active compounds read low
[5] = viability of PTEN-null HCT116 cells – cell-based, HCT116 clonal line, CellTiter-Glo, pilot screen (AID 824;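 active means viability at or below 27.92% in each of two runs, the all-compound median minus 4 SD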;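 further: 0% = 20 µM Hyamine control and 100% = vehicle cell control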); details: HCT116 PTEN-deleted viability, 60 h, at 10 µM, active compounds read low
[6] = RAM pathway blockade in budding yeast – dse1pr::URA3 reporter, 5-FOA selection, pilot screen (AID 869;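 active means inhibition over a set limit, the all-compound mean plus 3 SD, in both replicate runs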;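 further: 0% = DMSO wells with no growth and 100% = 10 µM 1-NA-PP1 with full growth; RAM network block rescues cells from 5-FOA so hits raise OD615 growth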); details: S. cerevisiae dse1pr::URA3 5-FOA growth, OD615, 2 d; at 10 µM; active compounds read high; strain carries analog-sensitive mutant Cbk1 kinase
[7] = RAM signaling pathway blockade in yeast – S. cerevisiae, Pdr1DBD-CYC8 efflux-inhibited sensitized strain, primary screen (AID 1298);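 further: 0% = DMSO untreated cells without growth and 100% = 10 µM 1-NA-PP1 full growth; higher means more yeast growth rescued from 5-FOA killing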; details: S. cerevisiae cbk1-as DSE1-URA3 strain, 5-FOA growth OD615, 2 d; at 50 µM; active compounds read high

CCOc1cccc(NC(=O)c2ccc(S(=O)(=O)N3CCCC3)cc2)c1
inactive: growth inhibition [1] 0.65% | growth inhibition [2] -11.1% | viability increase [3] -2.68% | viability [4] 87.5% | viability [5] 82.1% | inhibition [6] 0.965% | RAM network inhibition [7] -0.21%

Cc1cc(C)nc(SCC(=O)NCc2ccco2)n1
inactive: growth inhibition [1] 3.65% | growth inhibition [2] 6.47% | viability increase [3] -5.58% | viability [4] 70.6% | viability [5] 78.4% | inhibition [6] -0.38% | RAM network inhibition [7] 2.1%

COc1ccc(C2c3c(oc4ccc(F)cc4c3=O)C(=O)N2CCN2CCOCC2)cc1OC (stereo not drawn)
inactive: growth inhibition [1] -0.77% | growth inhibition [2] 4.3% | viability increase [3] -1.12% | viability [4] 107% | viability [5] 108% | inhibition [6] 0.315% | RAM network inhibition [7] 2.7%

CCCc1n[nH]c2c1C(=O)C(C(=O)OC)C(C)(C)C2 (stereo not drawn)
inactive: growth inhibition [1] -12.6% | growth inhibition [2] -12.8% | viability increase [3] -3.14% | viability [4] 95.9% | viability [5] 95.8% | inhibition [6] 1.14% | RAM network inhibition [7] 4.78%

O=C(c1ccc(-c2ccccc2)cc1)N1CCCC1
inactive: growth inhibition [1] 0.63% | growth inhibition [2] -4.7% | viability increase [3] 0.06% | viability [4] 94.9% | viability [5] 98.8% | inhibition [6] 0.02% | RAM network inhibition [7] 10.3%

O=C(c1ccccc1C(=O)N1CCN(c2ccccc2F)CC1)N1CCN(c2ccccc2F)CC1
inactive: growth inhibition [1] -6.81% | growth inhibition [2] -15.5% | viability increase [3] -0.42% | viability [4] 61.6% | viability [5] 68.2% | inhibition [6] 1.44% | RAM network inhibition [7] 11.2%

CCOC(=O)c1sc(N)nc1-c1ccccc1
inactive: growth inhibition [1] -5.04% | growth inhibition [2] 1.07% | viability increase [3] -2.29% | viability [4] 101% | viability [5] 94.5% | inhibition [6] 2.48% | RAM network inhibition [7] -2.06%

Cc1ccc2c(c1)N(CCCC(=O)NCCCN1CCCC1=O)C(=O)CO2
inactive: growth inhibition [1] -11.1% | growth inhibition [2] -13.3% | viability increase [3] -2.09% | viability [4] 98.2% | viability [5] 94% | inhibition [6] 1.64% | RAM network inhibition [7] 1.27%

O=C(Cc1ccccc1)NCCn1ccc2ccccc21
inactive: growth inhibition [1] -10.7% | growth inhibition [2] -13.2% | viability increase [3] -1.79% | viability [4] 94.6% | viability [5] 88.8% | inhibition [6] 0.01% | RAM network inhibition [7] 3.55%

COc1ccc(CCN=C2SCC(=O)N2C)cc1OC
inactive: growth inhibition [1] 3.32% | growth inhibition [2] 1.86% | viability increase [3] -0.79% | viability [4] 102% | viability [5] 97% | inhibition [6] 2.14% | RAM network inhibition [7] 6.13%

CCOCCCNC(=O)c1cc2c(-c3ccc(Cl)cc3)nn(C)c2s1
inactive: growth inhibition [1] 7.49% | growth inhibition [2] 11% | viability increase [3] -6.53% | viability [4] 62.2% | viability [5] 56.8% | inhibition [6] 2.62% | RAM network inhibition [7] 1.34%

C1CCc2c(nc3nnnn3c2N2CCOCC2)C1
inactive: growth inhibition [1] -0.9% | growth inhibition [2] 3.85% | viability increase [3] 1.82% | viability [4] 107% | viability [5] 98.4% | inhibition [6] 1.07% | RAM network inhibition [7] 5.8%

O=C(C1CC1)N1CCc2cc(Br)cc(S(=O)(=O)NCCCN3CCCC3)c21
inactive: growth inhibition [1] -9.22% | growth inhibition [2] -4.36% | viability increase [3] -2.47% | viability [4] 87.6% | viability [5] 86.3% | inhibition [6] 0.08% | RAM network inhibition [7] 5.37%

CCOc1cc(N2CCOCC2)c(OCC)cc1NC(=O)c1cc(-c2ccco2)nc2ccccc12
inactive: growth inhibition [1] 1.62% | growth inhibition [2] -4.63% | viability increase [3] -5.6% | viability [4] 65.4% | viability [5] 60.8% | inhibition [6] 0.475% | RAM network inhibition [7] 6.51%

CN1CCN(C(=O)c2ccc3c(c2)N(Cc2ccc(Cl)cc2)C(=O)c2ccccc2S3=O)CC1 (stereo not drawn)
inactive: growth inhibition [1] -0.89% | growth inhibition [2] -13.2% | viability increase [3] -4.61% | viability [4] 80.3% | viability [5] 83% | inhibition [6] 0.215% | RAM network inhibition [7] 1.3%

CCCN1C(=O)c2cc(C(=O)Nc3ccccc3CC)ccc2C1O (stereo not drawn)
inactive: growth inhibition [1] -6.36% | growth inhibition [2] -1.31% | viability increase [3] -0.05% | viability [4] 101% | viability [5] 108% | inhibition [6] 0.77% | RAM network inhibition [7] 3.59%

OCCOCCn1c(-c2ccccc2)nc(=S)c2c1CCCC2
inactive: growth inhibition [1] -3.65% | growth inhibition [2] 14.6% | viability increase [3] -0.07% | viability [4] 102% | viability [5] 106% | inhibition [6] 0.73% | RAM network inhibition [7] 6.53%

COc1cc(C(=O)Nc2ccc(S(=O)(=O)Nc3onc(C)c3C)cc2)cc(OC)c1OC
inactive: growth inhibition [1] -5.13% | growth inhibition [2] -14.8% | viability increase [3] 0.55% | viability [4] 104% | viability [5] 105% | inhibition [6] 0.945% | RAM network inhibition [7] 4%

CCn1c(C(=O)N2CCc3ccccc3C2)cc2sccc21
inactive: growth inhibition [1] -11.6% | growth inhibition [2] -2.25% | viability increase [3] -0.05% | viability [4] 84.1% | viability [5] 74.5% | inhibition [6] 0.465% | RAM network inhibition [7] 4.84%

COc1cccc(CN2CCNC(=O)C2CC(=O)O)c1OC (stereo not drawn)
inactive: growth inhibition [1] -18.3% | growth inhibition [2] -12.7% | viability increase [3] -2.76% | viability [4] 101% | viability [5] 97% | inhibition [6] 1.81% | RAM network inhibition [7] 2.85%

COC(=O)c1nc2n(n1)C(c1cccc(Cl)c1)C1=C(CCCC1=O)N2 (stereo not drawn)
inactive: growth inhibition [1] -4.09% | growth inhibition [2] 7.08% | viability increase [3] -2.99% | viability [4] 98.1% | viability [5] 95.3% | inhibition [6] 0.155% | RAM network inhibition [7] 1.89%

CC1CCN(c2nc3ccccc3nc2C(C#N)S(=O)(=O)c2ccccc2)CC1 (stereo not drawn)
inactive: growth inhibition [1] -32.5% | growth inhibition [2] -14.6% | viability increase [3] -2.55% | viability [4] 91.4% | viability [5] 95.1% | inhibition [6] 1.22% | RAM network inhibition [7] 4.37%

CCC/C(O)=C1\C(=O)CC(C)(C)CC1=Nc1ccccc1OC
inactive: growth inhibition [1] -18.3% | growth inhibition [2] -21.1% | viability increase [3] -2.83% | viability [4] 87.6% | viability [5] 87% | inhibition [6] 3.95% | RAM network inhibition [7] 9.85%

COc1ccc(-n2c(Cc3cccn3C)nnc2SCC(=O)N2CCC(C)CC2)cc1
inactive: growth inhibition [1] 4.99% | growth inhibition [2] 18.8% | viability increase [3] -0.89% | viability [4] 94% | viability [5] 94.5% | inhibition [6] 1.42% | RAM network inhibition [7] 2.73%

Reference: PubChem BioAssay
